Experimental data as given in PMC8927994 (iScience, 2022).
Read-outs that look alike come from different tables or passages of the source.

Key:
[1] = system: imiquimod-induced psoriasis model mice; experiment: IMQ-induced psoriasis-like mouse model; format: in vivo
PTP1B = target: T1, PTP1B (Homo sapiens, UniProt P18031); experiment: PTP1B enzyme activity assay; format: biochemical; details: read-out: IC50 PTP1B, DiFMUP substrate
T1 sequence (P18031 1-435): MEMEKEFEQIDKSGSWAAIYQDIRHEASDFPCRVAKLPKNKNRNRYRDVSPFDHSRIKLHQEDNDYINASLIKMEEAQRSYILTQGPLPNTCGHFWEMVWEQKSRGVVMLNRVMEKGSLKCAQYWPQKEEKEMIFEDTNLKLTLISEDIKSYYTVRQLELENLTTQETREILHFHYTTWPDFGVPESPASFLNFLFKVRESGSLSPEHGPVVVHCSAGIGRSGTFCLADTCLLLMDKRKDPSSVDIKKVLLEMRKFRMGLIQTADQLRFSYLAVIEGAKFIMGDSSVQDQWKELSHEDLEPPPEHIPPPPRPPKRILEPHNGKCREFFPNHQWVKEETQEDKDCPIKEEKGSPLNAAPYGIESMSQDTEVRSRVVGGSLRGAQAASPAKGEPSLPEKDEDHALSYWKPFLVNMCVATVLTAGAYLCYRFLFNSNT
Summary of the method: (§1)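 In-house expressed recombinant enzyme, purified by gel filtration, at the same conditions as the SHP2 assay but without IRS1 activating peptide. Test compound at 0.001–100 μM is preincubated with enzyme for 30–60 min at 25°C. DiFMUP is then added for 30 min at 25°C, and the reaction is quenched with bpV(Phen). Fluorescence is read at ex 340/em 450 nm, and IC50 comes from the dose-response curve.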

[2] = system: mouse peritoneal macrophages (PMs); experiment: Imiquimod-induced inflammation in peritoneal macrophages; format: cell-based
SHP1 = SHP1 (Homo sapiens, UniProt P29350); experiment: SHP1 enzyme activity assay; format: biochemical; details: read-out: IC50 SHP1, DiFMUP substrate
Summary of the method: as §1

[3] = system: bone marrow-derived macrophages (BMDMs); experiment: Imiquimod-induced inflammation in bone marrow-derived macrophages; format: cell-based, mouse
SHP2 protein [4] = details: acute myeloid leukemia MV4;11 cells; ref Wang et al., 2021; cited from earlier work
SHP2 protein [5] = details: esophageal cancer KYSE520 cells; ref Wang et al., 2021; cited from earlier work
[6] = 10 μM pretreated 3 h, 5 μM IMQ 1 h

Sequence of SHP1 (P29350 whole entry): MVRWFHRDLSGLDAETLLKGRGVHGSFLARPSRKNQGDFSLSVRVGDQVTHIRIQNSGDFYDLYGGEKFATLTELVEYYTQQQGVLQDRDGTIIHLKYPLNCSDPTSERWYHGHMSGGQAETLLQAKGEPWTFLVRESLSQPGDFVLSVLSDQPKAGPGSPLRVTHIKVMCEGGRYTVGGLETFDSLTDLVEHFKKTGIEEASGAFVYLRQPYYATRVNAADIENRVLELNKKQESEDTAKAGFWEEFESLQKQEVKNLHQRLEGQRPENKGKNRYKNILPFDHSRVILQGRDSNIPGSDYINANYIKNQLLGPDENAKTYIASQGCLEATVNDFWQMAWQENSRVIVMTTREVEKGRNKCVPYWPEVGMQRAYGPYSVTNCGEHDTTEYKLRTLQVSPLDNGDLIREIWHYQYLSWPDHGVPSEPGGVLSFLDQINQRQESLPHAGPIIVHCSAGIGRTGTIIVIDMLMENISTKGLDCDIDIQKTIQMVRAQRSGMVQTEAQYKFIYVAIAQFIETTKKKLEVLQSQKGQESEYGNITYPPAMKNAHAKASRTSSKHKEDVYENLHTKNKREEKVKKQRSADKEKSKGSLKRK

Row | SMILES | infiltration of inflammatory cells (HE staining of skin sections) [1] | proliferation of epidermal cells (HE staining of skin sections) [1] | IC50 (PTP1B) [µM] | phosphorylation levels of p-IKKα/β and p-p65 (western blot) [2, 6] | gene expression levels of inflammatory factors Il23a, Il22, Il6, Tnfα, Il1b, Ptgs2 (qPCR) ([2]; pretreated 3 h, 5 μM IMQ 6 h) | IC50 (SHP1) [µM] | phosphorylation levels of p-IKKα/β and p-p65 (western blot) [3, 6] | gene expression levels of inflammatory factors Il23a, Il22, Il6, Tnfα, Il1b, Ptgs2 (qPCR) ([3]; pretreated 3 h, 5 μM IMQ 6 h) | reduction of SHP2 protein levels (SHP2 protein [4]) [%] | reduction of SHP2 protein levels (SHP2 protein [5]) [%]
1 | CC1(N)CCN(c2cnc(-c3cccc(Cl)c3Cl)c(N)n2)CC1 [SHP099] | significantly reduced | effectively inhibit | > 100 | inhibited the phosphorylation levels | significantly alleviated | > 100 | inhibited the phosphorylation levels | significantly alleviated | – | –
2 | Cc1ncsc1-c1ccc([C@H](C)NC(=O)[C@@H]2C[C@@H](O)CN2C(=O)[C@@H](NC(=O)CCCCCCCCN2CCN(C(=O)CCC(=O)Nc3cccc(Sc4ncc(N5CCC(C)(N)CC5)nc4N)c3Cl)CC2)C(C)(C)C)cc1 [SHP2-D26] | – | – | – | – | – | – | – | – | > 95 | > 95
